# Tests used:
# [1] = Inhibition of human soluble epoxide […] using fluorescent CMNPC as substrate after 10 mins by fluorometric assay
# In short: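 Recombinant human sEH, expressed in Sf9 cells via baculovirus with a His tag that was later removed, purified by metal-affinity and anion-exchange chromatography. Enzyme at 1 nM final, preincubated with inhibitor 10 min at 30 °C in 25 mM Bis-Tris/HCl pH 7.0. CMNPC then added at 5 μM. 6-Methoxy-2-naphthaldehyde fluorescence (ex 330/em 465 nm) followed for 10 min. IC50 by regression of at least six points; mean of three runs.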
# [2] = Aqueous solubility of the compound in […] phosphate buffer at pH 7.4; assay type: physicochemical
# In short: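 Light-scattering method at 25± 1.5 °C. Compound in DMSO was added at varying concentrations to 0.1 M sodium phosphate, pH 7.4, at 5:95 (v/v) DMSO:buffer. Insolubility was read as the rise in turbidity, measured as optical density at 650 nm.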
# [3] = Aqueous solubility of the compound in […] phosphate buffer at pH 7.4 relative to AUDA; assay type: physicochemical
SMILES,IC50 [1] [nM],solubility [2] [µM],fold change (FC) [3]
O=C(NCc1ccccc1)C12CC3CC(CC(C3)C1)C2,> 1000,,
O=C(NCCCc1ccccc1)C1CC1,> 1000,,
O=C(NCCCc1ccccc1)C1CCCC1,> 1000,,
O=C(NCCCc1ccccc1)C1CCCCC1,235,,
O=C(NCCCc1ccccc1)C1CC=CCC1 (stereo unspecified),222,,
O=C(NCCCc1ccccc1)C1CCC(C(F)(F)F)CC1 (stereo unspecified),64,,
CC(C)(C)C1CCC(C(=O)NCCCc2ccccc2)CC1 (stereo unspecified),58,,
O=C(NCCCc1ccccc1)C1CCC(O)CC1 (stereo unspecified),> 1000,,
O=C1CCC(C(=O)NCCCc2ccccc2)CC1,> 1000,,
O=C(NCCCc1ccccc1)C1CCC(CO)CC1 (stereo unspecified),243,,
O=C(NCCCc1ccccc1)C1CCCO1 (stereo unspecified),> 1000,,
O=C(NCCCc1ccccc1)C1CCOCC1,> 1000,,
COC(=O)C1CCC(C(=O)NCCCc2ccccc2)CC1 (stereo unspecified),78,,
O=C(O)C1CCC(C(=O)NCCCc2ccccc2)CC1 (stereo unspecified),> 1000,,
COC(=O)C1CCCCC1C(=O)NCCCc1ccccc1 (stereo unspecified),> 1000,,
COC(=O)C1C2C=CC(C2)C1C(=O)NCCCc1ccccc1 (stereo unspecified),> 1000,,
O=C(NCCCc1ccccc1)C12CC3CC(CC(C3)C1)C2,41,,

SMILES,IC50 [1] [nM],solubility [2] [µM],fold change (FC) [3]
O=C(NCCCc1ccccc1)C1CCc2ccccc2C1 (stereo unspecified),15,,
O=C(NCCCc1ccccc1)C1(c2ccccc2)CC1,> 1000,,
O=C(NCCCc1ccccc1)C1(c2ccccc2)CCCC1,> 1000,,
O=C(NCCc1ccccc1)C12CC3CC(CC(C3)C1)C2,230,,
O=C(NCCCCc1ccccc1)C12CC3CC(CC(C3)C1)C2,180,,
CCOC(=O)c1ccc(NC(=O)C23CC4CC(CC(C4)C2)C3)cc1,101,,
COc1ccc(NC(=O)C23CC4CC(CC(C4)C2)C3)cc1,> 1000,,
COC(=O)c1ccc(CNC(=O)C23CC4CC(CC(C4)C2)C3)cc1,9.1,125,2
COC(=O)c1ccc(CCNC(=O)C23CC4CC(CC(C4)C2)C3)cc1,230,,
COC(=O)c1ccc2cc(NC(=O)C34CC5CC(CC(C5)C3)C4)ccc2c1,65,,
COC(=O)c1ccc(CNC(=O)C2CCc3ccccc3C2)cc1 (stereo unspecified),2.1,125,2
COC(=O)c1ccc(CNC(=O)c2ccc3ccccc3c2)cc1,6.6,31,
COC(=O)c1ccc(CNC(=O)c2ccc3cc(O)ccc3c2)cc1,1.8,31,
COC(=O)c1ccc(CNC(=O)c2ccc3cc(OC)ccc3c2)cc1,2.4,15,
CN(CCCc1ccccc1)C(=O)C12CC3CC(CC(C3)C1)C2,723,,
O=C(O)CCCCCCCCCCCNC(=O)NC12CC3CC(CC(C3)C1)C2,,63,
O=C(NCCCc1ccccc1)[C@@H]1C[C@H]1c1ccccc1 (relative stereo),288,,

# — ChEMBL document CHEMBL1687925, “Structure-activity relationships of cycloalkylamide derivatives as inhibitors of the soluble epoxide hydrolase” (J Med Chem, 2011)
